# Measurements published in ChEMBL document CHEMBL4376814, “Novel cyclin-dependent kinase 9 (CDK9) inhibitor with suppression of cancer stemness activity against non-small-cell lung cancer” (Eur J Med Chem, 2019).
# Tests used:
# [1] = test system: Calcium/calmodulin-dependent protein kinase kinase 2 (Homo sapiens), Q96RR4 [T85S]; experiment: Inhibition of recombinant full-length human CaMKK2 T85S mutant at 1 uM using calmodulin as substrate measured after 40 mins in presence of [gamma33P]ATP by scintillation counting method relative to control
# [2] = test system: eIF-2-alpha kinase GCN2 (Homo sapiens), Q9P2K8 [E556G]; experiment: Inhibition of recombinant full-length human GCN2 E556G mutant at 1 uM using RSRSRSRSRSRSRSR as substrate measured after 40 mins in presence of [gamma33P]ATP by scintillation counting method relative to control
# [3] = molecular target: TGF-beta receptor type-2 (Homo sapiens) (UniProt P37173); experiment: Inhibition of human TGFBR2 (188 to end residues) at 1 uM using myelin basic protein as substrate measured after 120 mins in presence of [gamma33P]ATP by scintillation counting method relative to control
# Method in brief: (§1)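 Percent inhibition of kinase activity at a single compound concentration, measured by the outsourced Eurofins KinaseProfiler panel. Values are the mean of two independent experiments.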
# [4] = molecular target: SRSF protein kinase 1 (Homo sapiens) (UniProt Q96SB4); experiment: Inhibition of human SRPK1 (2 to end residues) at 1 uM using RSRSRSRSRSRSRSR as substrate measured after 40 mins in presence of [gamma33P]ATP by scintillation counting method relative to control
# Method in brief: (§2)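 Single-point inhibition at 1 µM was measured in the Eurofins KinaseProfiler panel. Values are the mean of two independent experiments.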
# [5] = test system: CDK18/Cyclin Y (Homo sapiens), Q07002+Q8ND76 [T166M]; experiment: Inhibition of recombinant full length human cyclinY/CDK18 T166M mutant at 1 uM using YRRAAVPPSPSLS as substrate measured after 40 mins in presence of [gamma33P]ATP by scintillation counting method relative to control; format: protein-complex assay; method in brief: as §2
# [6] = molecular target: Dual specificity mitogen-activated protein kinase kinase 2 (Homo sapiens) (UniProt P36507); experiment: Inhibition of recombinant full-length human MEK2 at 1 uM using unactive […] as substrate measured after 40 mins in presence of [gamma33P]ATP by scintillation counting method relative to control
# [7] = molecular target: Transcription initiation factor TFIID subunit 1-like (Homo sapiens) (UniProt Q8IZX4); experiment: Inhibition of recombinant human TAF1L (1428 to end residues) at 1 uM using RRRFRPASPLRGPPK as substrate after 120 mins in presence of [gamma33P]ATP by scintillation counting analysis relative to control
# [8] = molecular target: Mitogen-activated protein kinase 8 (Homo sapiens) (UniProt P45983); experiment: Inhibition of recombinant full-length human JNK1alpha1 at 1 uM using ATF2 as substrate measured after 40 mins in presence of [gamma33P]ATP by scintillation counting method relative to control
# [9] = test system: NCI-H1299; experiment: Induction of apoptosis in human H1299 cells assessed as early apoptotic cells at 1 uM after 48 hrs by AnnexinV-FITC/PI staining-based flow cytometric analysis (reference value: 0.248%); format: functional
# [10] = molecular target: CDK9/cyclin T1 (Homo sapiens, UniProt P50750); experiment: Inhibition of recombinant full-length human CDK9/cyclinT1 using KTFCGTPEYLAPEVRREPRILSEEEQEMFRDFDYIADWC peptide as substrate measured after 40 mins in presence of [gamma33P]ATP by scintillation counting method; format: protein-complex assay
# Method in brief: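 IC50 against CDK9/cyclin T1, determined by the outsourced Eurofins KinaseProfiler service. Values are the mean of two independent experiments.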
# [11] = test system: MCF7; experiment: Antiproliferative activity against human MCF7 cells assessed as inhibition of cell viability after 72 hrs by CCK-8 assay; format: functional, cell-based; conditions: MCF7, 72 h
# Method in brief: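 Cells kept at 37 °C, 5% CO2 in DMEM or RPMI-1640 with 10% FBS and 1% penicillin/streptomycin, then seeded at 3000 cells/well (adherent) or 10,000 cells/well (suspension). Exposed to a range of concentrations for 72 h. CCK-8 added for 1-4 h before reading A450. […] Three independent experiments.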
# [12] = test system: Platelet-derived growth factor receptor alpha (Homo sapiens), P16234 [V561D]; experiment: Inhibition of recombinant human PDGFRalpha (550 to end residues) V561D mutant at 1 uM using GGMEDIYFEFMGGKKK as substrate measured after 40 mins in presence of [gamma33P]ATP by scintillation counting method relative to control
# [13] = molecular target: Mitogen-activated protein kinase kinase kinase 7 (Homo sapiens) (UniProt O43318); experiment: Inhibition of human TAK1 (1 to 303 residues) at 1 uM using casein as substrate measured after 40 mins in presence of [gamma33P]ATP by scintillation counting method relative to control; method in brief: as §1
# [14] = molecular target: Myosin-IIIb (Homo sapiens) (UniProt Q8WXR4); experiment: Inhibition of recombinant human MYO3B (1 to 326 residues) at 1 uM using RLGRDKYKTLRQIRQ as substrate measured after 40 mins in presence of [gamma33P]ATP by scintillation counting method relative to control
# [15] = test system: NCI-H1299; experiment: Antiproliferative activity against human H1299 cells assessed as inhibition of cell viability at 10 uM after 72 hrs by CCK-8 assay relative to control; format: functional; conditions: NCI-H1299, 72 h
# Method in brief: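 Single-concentration viability screen using CCK-8. Cells were seeded at 3000/well and treated for 72 h. A450 read after 1-4 h with reagent. Percent inhibition calculated against untreated control and blank wells as (Ac−As)/(Ac−Ab)×100%.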
# [16] = test system: Macrophage colony-stimulating factor 1 receptor (Homo sapiens), P07333 [Y969C]; experiment: Inhibition of recombinant human Fms (538 to end residues) Y969C mutant at 1 uM using EEEEYEEEEEEYYIIEEEEEEYEEEEEEYYEEEEEEKKKK as substrate measured after 40 mins in presence of [gamma33P]ATP by scintillation counting method relative to control
# [17] = molecular target: Ephrin type-A receptor 3 (Homo sapiens) (UniProt P29320); experiment: Inhibition of recombinant human EphA3 (568 to end residues) at 1 uM using poly(Glu, Tyr) 4:1 as substrate measured after 40 mins in presence of [gamma33P]ATP by scintillation counting method relative to control
# [18] = molecular target: Insulin receptor-related protein (Homo sapiens) (UniProt P14616); experiment: Inhibition of recombinant human IRR (943 to 1266 residues) at 1 uM using myelin basic protein as substrate measured after 40 mins in presence of [gamma33P]ATP by scintillation counting method relative to control
# [19] = molecular target: Tyrosine-protein kinase SYK (Homo sapiens) (UniProt P43405); experiment: Inhibition of recombinant full-length human Syk at 1 uM using poly(Glu, Tyr) 4:1 as substrate measured after 40 mins in presence of [gamma33P]ATP by scintillation counting method relative to control
# [20] = test system: NCI-H1299; experiment: Inhibition of tumorsphere formation in human H1299 cells assessed as reduction in side population ratio by PI/Hoechst 33342 staining based flow cytometry; format: functional, cell-based
# [21] = molecular target: Tyrosine-protein kinase TXK (Homo sapiens) (UniProt P42681); experiment: Inhibition of human Txk (256 to end residues) at 1 uM using GEEPLYWSFPAKKK as substrate measured after 40 mins in presence of [gamma33P]ATP by scintillation counting method relative to control; method in brief: as §1
# Dual specificity mitogen-activated protein kinase kinase 2 (Homo sapiens), sequence (P36507 whole entry): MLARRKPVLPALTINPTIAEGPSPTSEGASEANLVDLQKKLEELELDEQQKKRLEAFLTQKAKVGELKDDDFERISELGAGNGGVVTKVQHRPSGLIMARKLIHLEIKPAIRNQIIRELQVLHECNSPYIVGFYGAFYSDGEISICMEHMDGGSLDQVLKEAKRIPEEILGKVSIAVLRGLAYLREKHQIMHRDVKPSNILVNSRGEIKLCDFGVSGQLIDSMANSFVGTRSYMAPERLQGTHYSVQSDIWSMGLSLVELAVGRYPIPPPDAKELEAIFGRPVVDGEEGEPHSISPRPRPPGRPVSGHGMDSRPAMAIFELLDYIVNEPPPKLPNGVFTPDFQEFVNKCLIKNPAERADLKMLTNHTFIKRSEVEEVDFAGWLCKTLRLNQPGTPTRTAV
# Mitogen-activated protein kinase 8 (Homo sapiens), sequence (P45983 whole entry): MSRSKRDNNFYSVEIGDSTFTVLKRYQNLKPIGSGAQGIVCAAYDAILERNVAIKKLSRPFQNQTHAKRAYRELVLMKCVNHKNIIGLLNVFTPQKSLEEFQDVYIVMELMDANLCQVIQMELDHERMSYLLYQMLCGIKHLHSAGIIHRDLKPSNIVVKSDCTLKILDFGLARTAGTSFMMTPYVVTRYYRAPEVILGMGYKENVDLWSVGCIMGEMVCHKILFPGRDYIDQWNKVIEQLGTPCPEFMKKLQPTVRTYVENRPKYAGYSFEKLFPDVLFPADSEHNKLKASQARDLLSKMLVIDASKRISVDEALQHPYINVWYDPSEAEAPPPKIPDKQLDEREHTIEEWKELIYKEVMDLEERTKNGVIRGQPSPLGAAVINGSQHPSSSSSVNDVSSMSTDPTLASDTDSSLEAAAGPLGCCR
# Platelet-derived growth factor receptor alpha (Homo sapiens), P16234 [V561D], sequence (P16234 whole entry V561D, the tested form may be a part): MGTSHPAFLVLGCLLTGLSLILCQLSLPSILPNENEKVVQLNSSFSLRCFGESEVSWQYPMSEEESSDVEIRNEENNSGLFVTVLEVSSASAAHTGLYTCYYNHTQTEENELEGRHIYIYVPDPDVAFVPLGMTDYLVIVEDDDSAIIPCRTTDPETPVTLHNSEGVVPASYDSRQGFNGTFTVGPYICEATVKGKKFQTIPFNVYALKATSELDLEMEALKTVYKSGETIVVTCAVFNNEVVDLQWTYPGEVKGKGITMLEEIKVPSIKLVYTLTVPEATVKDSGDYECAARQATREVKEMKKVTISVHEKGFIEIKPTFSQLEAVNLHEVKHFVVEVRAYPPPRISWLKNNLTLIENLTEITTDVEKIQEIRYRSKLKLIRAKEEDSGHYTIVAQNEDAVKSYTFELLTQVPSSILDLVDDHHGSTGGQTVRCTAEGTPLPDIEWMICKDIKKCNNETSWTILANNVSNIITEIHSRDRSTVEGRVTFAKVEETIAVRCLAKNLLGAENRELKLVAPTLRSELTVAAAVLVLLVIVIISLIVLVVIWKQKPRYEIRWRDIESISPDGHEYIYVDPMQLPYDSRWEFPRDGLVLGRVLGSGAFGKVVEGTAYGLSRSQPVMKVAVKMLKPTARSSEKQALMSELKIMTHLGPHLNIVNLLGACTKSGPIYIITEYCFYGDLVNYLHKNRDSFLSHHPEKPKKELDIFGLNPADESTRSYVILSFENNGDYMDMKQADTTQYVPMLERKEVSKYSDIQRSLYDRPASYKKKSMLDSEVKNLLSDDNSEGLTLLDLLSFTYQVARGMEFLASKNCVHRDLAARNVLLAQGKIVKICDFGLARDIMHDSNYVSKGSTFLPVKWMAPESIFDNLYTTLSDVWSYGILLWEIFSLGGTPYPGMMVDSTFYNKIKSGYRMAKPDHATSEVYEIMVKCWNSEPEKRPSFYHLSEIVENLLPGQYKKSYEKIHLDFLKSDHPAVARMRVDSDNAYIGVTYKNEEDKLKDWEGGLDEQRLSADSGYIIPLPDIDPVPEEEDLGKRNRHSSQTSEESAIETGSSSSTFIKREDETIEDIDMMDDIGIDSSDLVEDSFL
# Ephrin type-A receptor 3 (Homo sapiens), sequence (P29320 whole entry, the tested form may be a part): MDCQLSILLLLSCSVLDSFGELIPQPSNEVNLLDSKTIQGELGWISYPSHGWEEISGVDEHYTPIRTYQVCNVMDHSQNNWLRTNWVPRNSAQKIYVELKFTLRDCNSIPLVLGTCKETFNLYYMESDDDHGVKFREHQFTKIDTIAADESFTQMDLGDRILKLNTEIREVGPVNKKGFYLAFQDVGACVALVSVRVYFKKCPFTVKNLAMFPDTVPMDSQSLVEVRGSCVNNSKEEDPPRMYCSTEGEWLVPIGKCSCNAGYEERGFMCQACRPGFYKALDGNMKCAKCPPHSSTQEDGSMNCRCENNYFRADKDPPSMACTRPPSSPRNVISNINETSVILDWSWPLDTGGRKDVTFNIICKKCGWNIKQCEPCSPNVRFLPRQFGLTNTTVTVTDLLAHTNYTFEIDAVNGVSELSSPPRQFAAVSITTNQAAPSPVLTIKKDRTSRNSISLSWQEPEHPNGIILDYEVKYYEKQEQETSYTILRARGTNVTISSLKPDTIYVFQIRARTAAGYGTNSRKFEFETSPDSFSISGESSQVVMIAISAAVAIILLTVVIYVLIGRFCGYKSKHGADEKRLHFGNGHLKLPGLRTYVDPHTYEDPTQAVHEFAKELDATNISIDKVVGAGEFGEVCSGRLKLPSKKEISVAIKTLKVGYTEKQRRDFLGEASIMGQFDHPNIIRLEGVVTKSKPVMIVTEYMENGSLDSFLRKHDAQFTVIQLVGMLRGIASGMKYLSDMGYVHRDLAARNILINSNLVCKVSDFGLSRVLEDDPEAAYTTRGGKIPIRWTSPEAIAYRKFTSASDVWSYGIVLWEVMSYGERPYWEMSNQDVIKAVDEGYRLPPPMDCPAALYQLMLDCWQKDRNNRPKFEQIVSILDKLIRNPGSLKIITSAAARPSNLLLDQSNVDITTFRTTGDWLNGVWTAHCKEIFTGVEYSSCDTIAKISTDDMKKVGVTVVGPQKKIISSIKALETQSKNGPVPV
# TGF-beta receptor type-2 (Homo sapiens), sequence (P37173 whole entry): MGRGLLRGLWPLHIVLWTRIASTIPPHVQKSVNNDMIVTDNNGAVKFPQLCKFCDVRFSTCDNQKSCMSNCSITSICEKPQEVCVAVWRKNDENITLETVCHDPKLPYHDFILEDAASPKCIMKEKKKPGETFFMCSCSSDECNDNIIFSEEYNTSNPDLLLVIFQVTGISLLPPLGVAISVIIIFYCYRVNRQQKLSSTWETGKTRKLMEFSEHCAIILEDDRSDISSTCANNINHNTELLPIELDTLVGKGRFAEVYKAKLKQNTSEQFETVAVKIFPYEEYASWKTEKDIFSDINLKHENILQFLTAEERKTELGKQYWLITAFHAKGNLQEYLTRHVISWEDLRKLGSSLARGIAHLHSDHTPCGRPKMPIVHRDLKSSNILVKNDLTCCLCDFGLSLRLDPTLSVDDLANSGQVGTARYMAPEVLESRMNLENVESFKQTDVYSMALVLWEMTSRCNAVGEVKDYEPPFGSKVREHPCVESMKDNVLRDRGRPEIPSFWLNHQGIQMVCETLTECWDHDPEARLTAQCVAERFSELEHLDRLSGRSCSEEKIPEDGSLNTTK
# SRSF protein kinase 1 (Homo sapiens), sequence (Q96SB4 whole entry): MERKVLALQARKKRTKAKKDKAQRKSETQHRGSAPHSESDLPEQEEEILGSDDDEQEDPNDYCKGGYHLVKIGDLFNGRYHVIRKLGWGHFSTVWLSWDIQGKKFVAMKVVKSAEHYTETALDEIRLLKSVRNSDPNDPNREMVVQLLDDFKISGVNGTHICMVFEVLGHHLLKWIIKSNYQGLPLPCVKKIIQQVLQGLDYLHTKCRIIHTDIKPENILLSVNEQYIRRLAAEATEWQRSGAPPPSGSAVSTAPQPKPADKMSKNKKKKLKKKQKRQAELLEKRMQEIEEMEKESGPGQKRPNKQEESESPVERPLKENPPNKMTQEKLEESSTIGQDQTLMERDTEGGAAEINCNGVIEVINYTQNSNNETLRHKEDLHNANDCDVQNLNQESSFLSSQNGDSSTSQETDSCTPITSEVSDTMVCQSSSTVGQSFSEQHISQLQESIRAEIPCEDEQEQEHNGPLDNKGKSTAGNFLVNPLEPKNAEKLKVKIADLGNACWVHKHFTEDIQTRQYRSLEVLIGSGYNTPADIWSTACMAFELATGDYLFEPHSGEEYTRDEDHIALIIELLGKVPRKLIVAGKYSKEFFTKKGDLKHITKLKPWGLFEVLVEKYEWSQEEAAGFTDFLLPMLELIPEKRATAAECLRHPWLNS
# Mitogen-activated protein kinase kinase kinase 7 (Homo sapiens), sequence (O43318 whole entry, the tested form may be a part): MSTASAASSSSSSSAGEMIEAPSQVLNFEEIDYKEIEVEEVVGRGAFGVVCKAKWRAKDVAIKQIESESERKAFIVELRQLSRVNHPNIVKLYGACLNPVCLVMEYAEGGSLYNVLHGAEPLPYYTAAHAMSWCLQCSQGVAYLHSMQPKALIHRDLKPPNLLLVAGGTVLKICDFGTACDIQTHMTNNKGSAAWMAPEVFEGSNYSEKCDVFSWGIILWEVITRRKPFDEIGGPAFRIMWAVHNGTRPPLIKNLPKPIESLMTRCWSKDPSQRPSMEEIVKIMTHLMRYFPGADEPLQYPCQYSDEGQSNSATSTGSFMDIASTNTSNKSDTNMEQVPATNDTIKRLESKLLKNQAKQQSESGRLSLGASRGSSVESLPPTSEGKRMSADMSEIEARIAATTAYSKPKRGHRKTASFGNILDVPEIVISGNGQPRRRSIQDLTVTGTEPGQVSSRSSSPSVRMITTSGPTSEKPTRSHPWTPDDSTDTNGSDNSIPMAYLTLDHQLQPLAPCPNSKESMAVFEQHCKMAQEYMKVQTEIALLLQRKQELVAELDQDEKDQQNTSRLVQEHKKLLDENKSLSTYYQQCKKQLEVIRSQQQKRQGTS
compound,measurement,setting,value
CN(C)C(=O)c1cc2cnc(Nc3ccc(NC(=O)CCCCCCCN=C=S)cc3)nc2n1C1CCCC1,inhibition,[1],88%
same,inhibition,[2],0%
same,inhibition,[3],15%
same,inhibition,[4],12%
same,inhibition,[5],11%
same,inhibition,[6],8%
same,inhibition,[7],23%
same,inhibition,[8],4%
same,Activity,[9],2.28%
same,IC50,[10],11 nM
same,IC50,[11],1740 nM
same,inhibition,[12],90%
same,inhibition,[13],79%
same,inhibition,[14],-1%
same,inhibition at 10 µM,[15],98.7%
same,inhibition,[16],40%
same,inhibition,[17],5%
same,inhibition,[18],3%
same,inhibition,[19],22%
same,inhibition,[20],Dose-dependent effect
same,inhibition,[21],81%
